Data reported in PMC10345485 (Saudi Pharmaceutical Journal : SPJ, 2023).
“And” between values parts separate entries of the source, which are not always exact repeats. Equal values may be shown once.

Target: urease (Canavalia ensiformis, UniProt P07374)
Assay: Urease inhibition assay
Assay type: biochemical
Conditions: IC50 (µM) ± SEM, in-vitro urease inhibition
In short: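 Test compound and enzyme preincubated in pH 6.8 phosphate buffer for 10 min at 37 °C. Phenol and alkali reagents then added. Absorbance read at 625 nm. Percent inhibition calculated as (control absorbance − sample absorbance)/control absorbance × 100. Run in triplicate, with a standard urease inhibitor as positive control. Values given ± SEM.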

urease, sequence (P07374 whole entry, looked up): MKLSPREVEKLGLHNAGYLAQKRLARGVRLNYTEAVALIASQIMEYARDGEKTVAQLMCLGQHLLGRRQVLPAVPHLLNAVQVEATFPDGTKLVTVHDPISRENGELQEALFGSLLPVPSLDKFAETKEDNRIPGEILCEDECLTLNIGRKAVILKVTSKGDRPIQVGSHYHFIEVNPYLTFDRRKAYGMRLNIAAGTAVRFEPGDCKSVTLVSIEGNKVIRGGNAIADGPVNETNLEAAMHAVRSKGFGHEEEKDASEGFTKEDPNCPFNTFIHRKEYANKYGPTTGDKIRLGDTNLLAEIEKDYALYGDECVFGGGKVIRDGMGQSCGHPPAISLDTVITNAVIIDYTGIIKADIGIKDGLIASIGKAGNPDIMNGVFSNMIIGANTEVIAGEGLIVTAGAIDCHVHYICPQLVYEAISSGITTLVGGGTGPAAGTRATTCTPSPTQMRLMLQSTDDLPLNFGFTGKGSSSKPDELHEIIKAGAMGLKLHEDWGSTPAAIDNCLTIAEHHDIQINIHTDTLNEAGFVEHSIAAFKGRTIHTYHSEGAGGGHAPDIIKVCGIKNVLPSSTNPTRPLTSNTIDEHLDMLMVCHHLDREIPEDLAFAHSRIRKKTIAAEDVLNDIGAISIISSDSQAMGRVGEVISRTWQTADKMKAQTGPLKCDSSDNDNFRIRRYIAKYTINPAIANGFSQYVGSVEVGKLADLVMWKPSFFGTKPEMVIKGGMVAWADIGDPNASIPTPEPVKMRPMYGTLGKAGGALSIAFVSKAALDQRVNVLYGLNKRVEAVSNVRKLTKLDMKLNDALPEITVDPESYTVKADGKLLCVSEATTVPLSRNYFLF

`Cc1ccc(C=NN=C(Cc2ccccc2)c2ccccc2)cc1` [Compound 8, 1-(1,2-diphenylethylidene)-2-(4-methylbenzylidene)hydrazine] was tested, and the IC50 was 47.9 µM and 45.9 µM.

`CSc1ccc(C=NN=C(Cc2ccccc2)c2ccccc2)cc1` [Compound 7, 1-(1,2-diphenylethylidene)-2-(4-(methylthio)benzylidene)hydrazine] was tested, and the IC50 was 45.9 µM and 48.3 µM.

With `Clc1ccc(C=NN=C(Cc2ccccc2)c2ccccc2)cc1` [Compound 6, 1-(4-chlorobenzylidene)-2-(1,2-diphenylethylidene)hydrazine] the IC50 was 28.11 ± 0.22 µM.

`O=[N+]([O-])c1ccc(O)c(C=NN=C(Cc2ccccc2)c2ccccc2)c1` [Compound 5, 1-(1,2-diphenylethylidene)-2-(2-hydroxy-5-nitrobenzylidene)hydrazine] gave an IC50 of 34.3 ± 0.65 µM.

`Clc1ccc(C=NN=C(Cc2ccccc2)c2ccccc2)c(Cl)c1` [Compound 3, 1-(2,4-dichlorobenzylidene)-2-(1,2-diphenylethylidene)hydrazine] gave an IC50 of 22.2 ± 0.42 µM.

With `O=[N+]([O-])c1ccc(C=NN=C(Cc2ccccc2)c2ccccc2)cc1` [Compound 4, 1-(1,2-diphenylethylidene)-2-(4-nitrobenzylidene)hydrazine] the IC50 was 26.11 ± 0.22 µM.

In the case of `Oc1ccc(C=NN=C(Cc2ccccc2)c2ccccc2)cc1` [Compound 9, 1-(1,2-diphenylethylidene)-2-(4-hydroxybenzylidene)hydrazine], the IC50 is reported as 48.3 µM and 47.9 µM.
